Data from ChEMBL document CHEMBL1134641, “Progress toward the development of a safe and effective agent for treating reentrant cardiac arrhythmias: synthesis and evaluation of ibutilide analogues with enhanced metabolic stability and diminished proarrhythmic potential” (2001).
“And” between values parts separate entries of the source, which are not always exact repeats. Identical values can stand only once.

Legend:
Canis familiaris [1] = experiment: Blood pressure measured in canine 24-h Infarction model at an cumulative intravenous dose of 0.72 uM/kg; format: functional, Canis lupus familiaris
Method in brief: (§1)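 Male mongrel dogs (16-22 kg) with LAD permanently ligated in two stages; studied 24 h later. […] given IV in sequential doses to cumulative 0.24, 0.72, 2.4 µmol/kg. Saline controls (n=8) received vehicle, then a single IV 2.4 µmol/kg dose at the end. Measurements taken at baseline and 15 min after each dose. Means ± SEM, paired t-test, p ≤ 0.05.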

Canis familiaris [2] = experiment: Heart rate measured in canine 24-h Infarction model at an cumulative intravenous dose of 0.24 uM/kg; format: functional, Canis lupus familiaris; method in brief: as §1
Canis familiaris [3] = experiment: Number of canine in which nonsustained ventricular tachycardia (NSVT) was observed in PES-induced arrhythmias at an cumulative intravenous dose of 2.4 uM/kg; format: functional, Canis lupus familiaris, Cardiac ventricle
Method in brief: (§2)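 Male mongrel dogs (16-22 kg) with LAD ligated in two stages, studied 24 h later. Programmed electrical stimulation at baseline and 15 min after each iv dose in saline (cumulative 0.24, 0.72, 2.4 µmol/kg). Saline controls then received a single 2.4 µmol/kg iv dose. Responses scored as NI (≤15 beats), NSVT (>15 beats, ends within 30 s), SVT (>30 s, needing pacing or cardioversion) or VF. A positive response was repeated.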

Canis familiaris [4] = experiment: Atrial effective refractory period (AERP) measured in canine just after inducing atrial flutter (AFL) termination by the compound at a dose of 12.0 uM/kg; format: functional, Canis lupus familiaris, Heart
Canis familiaris [5] = experiment: Number of canine in which sustained ventricular tachycardia (SVT) was observed in PES-induced arrhythmias at an single intravenous dose of 2.4 uM/kg; format: functional, Canis lupus familiaris, Cardiac ventricle; method in brief: as §2
Canis familiaris [6] = experiment: Heart Rate measured in canine just after inducing atrial flutter (AFL) termination by the compound at a dose of 0.24 umol/kg; format: functional, Canis lupus familiaris
Canis familiaris [7] = experiment: QT interval measured in canine just after inducing atrial flutter (AFL) termination by the compound at a dose of 1.2 uM/kg; format: functional, Canis lupus familiaris, Heart
Method in brief: (§3)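 Conscious, sling-restrained dogs with chronically implanted electrodes, studied after 2 weeks of recovery. Sustained AFL (>5 min) induced. Compound in saline given iv every 5 min to cumulative 0.024-12.0 µmol/kg. At AFL termination, HR, QT (paced cycle length 300 ms), AERP and VERP measured. Measurements then taken 3 min after each further dose. Significance p≤0.05 vs baseline.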

Canis familiaris [8] = experiment: Number of canine in which arrhythmias could not be induced at an cumulative intravenous dose of 0.72 uM/kg; format: functional, Canis lupus familiaris; method in brief: as §2
Canis familiaris [9] = experiment: Idioventricular heart rate (IVR) measured in canine 24-h Infarction model at a single intravenous dose of 2.4 uM/kg; format: functional, Canis lupus familiaris; method in brief: as §1
Canis familiaris [10] = experiment: Number of canine in which arrhythmias could not be induced at an single intravenous dose of 2.4 uM/kg; format: functional, Canis lupus familiaris; method in brief: as §2
Canis familiaris [11] = experiment: Atrial effective refractory period (AEPR) measured in canine 24-h Infarction model at a single intravenous dose of 2.4 uM/kg; format: functional, Canis lupus familiaris, Cardiac atrium; method in brief: as §1
Canis familiaris [12] = experiment: Atrial effective refractory period (AEPR) measured in canine 24-h Infarction model at an cumulative intravenous dose of 2.4 uM/kg; format: functional, Canis lupus familiaris, Cardiac atrium; method in brief: as §1
Canis familiaris [13] = experiment: QT interval measured in canine just after inducing atrial flutter (AFL) termination by the compound at a dose of 7.2 uM/kg; format: functional, Canis lupus familiaris, Heart; method in brief: as §3
Canis familiaris [14] = experiment: Heart Rate measured in canine just after inducing atrial flutter (AFL) termination by the compound at a dose of 12.0 uM/kg; format: functional, Canis lupus familiaris
Canis familiaris [15] = experiment: Number of canine in which arrhythmias could not be induced at an cumulative intravenous dose of 0.24 uM/kg; format: functional, Canis lupus familiaris; method in brief: as §2
Canis familiaris [16] = experiment: Atrial effective refractory period (AERP) measured in canine just after inducing atrial flutter (AFL) termination by the compound at a dose of 4.8 uM/kg; format: functional, Canis lupus familiaris, Heart
Canis familiaris [17] = experiment: Number of canine in which ventricular fibrillation (VF) was observed in PES-induced arrhythmias at an cumulative intravenous dose of 0.24 uM/kg; format: functional, Canis lupus familiaris, Cardiac ventricle; method in brief: as §2
Canis familiaris [18] = experiment: Number of canine in which ventricular fibrillation (VF) was observed in PES-induced arrhythmias at an cumulative intravenous dose of 2.4 uM/kg; format: functional, Canis lupus familiaris, Cardiac ventricle; method in brief: as §2
Canis familiaris [19] = experiment: Number of canine in which nonsustained ventricular tachycardia (NSVT) was observed in PES-induced arrhythmias at an single intravenous dose of 2.4 uM/kg; format: functional, Canis lupus familiaris, Cardiac ventricle; method in brief: as §2
Canis familiaris [20] = experiment: Atrial effective refractory period (AEPR) measured in canine 24-h Infarction model at an cumulative intravenous dose of 0.24 uM/kg; format: functional, Canis lupus familiaris, Cardiac atrium; method in brief: as §1
Canis familiaris [21] = experiment: Atrial MAPD90 measured in canine 24-h Infarction model at an cumulative intravenous dose of 2.4 uM/kg; format: functional, Canis lupus familiaris, Cardiac atrium; method in brief: as §1
Canis familiaris [22] = species: Canis familiaris; experiment: Heart Rate measured in canine just after inducing atrial flutter (AFL) termination by the compound; format: functional, Canis lupus familiaris
Canis familiaris [23] = experiment: Ventricular MAPD90 measured in canine 24-h Infarction model at an cumulative intravenous dose of 2.4 uM/kg; format: functional, Canis lupus familiaris, Heart
Method in brief: (§4)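 Dogs 24 h after two-stage LAD ligation. Compound in saline given iv in sequential doses (cumulative 0.24, 0.72, 2.4 µmol/kg); saline controls then given a single 2.4 µmol/kg iv dose. HR, IVR, BP, QT, spontaneous arrhythmias/min, ERPs and MAPD90 measured at baseline and 15 min after each dose. Means ± SEM, paired t-test, p≤0.05.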

Canis familiaris [24] = experiment: Heart Rate measured in canine just after inducing atrial flutter (AFL) termination by the compound at a dose of 0.6 umol/kg; format: functional, Canis lupus familiaris
Canis familiaris [25] = experiment: Heart Rate measured in canine just after inducing atrial flutter (AFL) termination by the compound at a dose of 7.2 uM/kg; format: functional, Canis lupus familiaris
Canis familiaris [26] = experiment: Heart rate measured in canine 24-h Infarction model at a single intravenous dose of 2.4 uM/kg; format: functional, Canis lupus familiaris; method in brief: as §1
Canis familiaris [27] = experiment: Spontaneous arrhythmias measured in canine 24-h Infarction model at an cumulative intravenous dose of 0.72 uM/kg; format: functional, Canis lupus familiaris; method in brief: as §4
Canis familiaris [28] = experiment: Idioventricular heart rate (IVR) measured in canine 24-h Infarction model at an cumulative intravenous dose of 0.72 uM/kg; format: functional, Canis lupus familiaris; method in brief: as §1
Canis familiaris [29] = experiment: Ventricular effective refractory period ([…]) measured in canine just after inducing atrial flutter (AFL) termination by the compound at a dose of 1.2 uM/kg; format: functional, Canis lupus familiaris, Heart
Method in brief: (§5)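 Conscious dogs, loosely restrained in a sling, with exteriorized electrode leads, studied 2 weeks after instrumentation. AFL was induced and counted as sustained if it lasted 5 min. Compound in saline given intravenously every 5 min to cumulative 0.024-12.0 µmol/kg. VERP was measured at AFL termination and 3 min after each dose. Results are means ± SEM versus baseline, p ≤ 0.05.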

Canis familiaris [30] = experiment: Atrial effective refractory period (AERP) measured in canine just after inducing atrial flutter (AFL) termination by the compound at a dose of 7.2 uM/kg; format: functional, Canis lupus familiaris, Heart
Canis familiaris [31] = experiment: Ventricular effective refractory period ([…]) measured in canine just after inducing atrial flutter (AFL) termination by the compound at a dose of 0.24 umol/kg; format: functional, Canis lupus familiaris, Heart; method in brief: as §5
Canis familiaris [32] = experiment: Spontaneous arrhythmias measured in canine 24-h Infarction model at a single intravenous dose of 2.4 uM/kg; format: functional, Canis lupus familiaris; method in brief: as §4
Canis familiaris [33] = experiment: QT interval measured in canine 24-h Infarction model at an cumulative intravenous dose of 2.4 uM/kg; format: functional, Canis lupus familiaris; method in brief: as §4
Canis familiaris [34] = experiment: Heart rate measured in canine 24-h Infarction model at an cumulative intravenous dose of 2.4 uM/kg; format: functional, Canis lupus familiaris; method in brief: as §1

CCN(CCCCCC(C)(C)F)CCC[C@H](O)c1ccc(NS(C)(=O)=O)cc1.O=C(O)/C=C/C(=O)O
BP (Canis familiaris [1]): 115 mmHg
HR (Canis familiaris [2]): 155 beats min-1
No. of canine (Canis familiaris [3]): 1
AERP (Canis familiaris [4]): 164 ms
No. of canine (Canis familiaris [5]): 1
HR (Canis familiaris [6]): 128 beats min-1
QT interval (Canis familiaris [7]): 212 ms
No. of canine (Canis familiaris [8]): 9
IVR (Canis familiaris [9]): 111 beats min-1
No. of canine (Canis familiaris [10]): 7
AERP (Canis familiaris [11]): 179 ms
AERP (Canis familiaris [12]): 194 ms
QT interval (Canis familiaris [13]): 205 ms
HR (Canis familiaris [14]): 122 beats min-1
No. of canine (Canis familiaris [15]): 8
AERP (Canis familiaris [16]): 166 ms
No. of canine (Canis familiaris [17]): 0
No. of canine (Canis familiaris [18]): 0
No. of canine (Canis familiaris [19]): 0
AERP (Canis familiaris [20]): 149 ms
Atrial MAPD90 (Canis familiaris [21]): 163 ms
HR (Canis familiaris [22]): 108 beats min-1
Ventricular MAPD90 (Canis familiaris [23]): 185 ms
HR (Canis familiaris [24]): 111 beats min-1
HR (Canis familiaris [25]): 127 beats min-1
HR (Canis familiaris [26]): 127 beats min-1
PVCs (Canis familiaris [27]): 68 number min-1 and 57 number min-1
IVR (Canis familiaris [28]): 130 beats min-1
VERP (Canis familiaris [29]): 144 ms
AERP (Canis familiaris [30]): 162 ms
VERP (Canis familiaris [31]): 142 ms
PVCs (Canis familiaris [32]): 53 number min-1
QT interval (Canis familiaris [33]): 240 ms
HR (Canis familiaris [34]): 135 beats min-1
